TRPC4 agonist: activators of mouse TRPC4 channel | HEK293 TRPC4beta/mu-opioid, Fluo4 calcium fluorescence; stronger effect = higher value | Q9QUQ5 | B-score at 10 µM | AID 2237 | 310,000 compounds, 0.49% hits;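 active means B-score above 5 SD of library B-scores, and initial fluorescence ratio not above library mean plus 5 SD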;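 further: positive B-score marks a calcium rise read as TRPC4 activation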
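Assay system: HEK293 stable line with TRPC4beta plus mu-opioid receptor; schedule: 45 min room-temperature Fluo4 loading, 110 s read; technique: kinetic Fluo4 calcium fluorescence; evaluation: integrated baseline-normalised fluorescence ratio, converted to per-well B score; controls: buffer (low) and maximal DAMGO (high)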
TRPC6 inh: mouse TRPC6 channel inhibition; Q61143; 310,000 compounds, 1.1% hits; HEK293-TRPC6, membrane potential dye, ACh-evoked depolarization; stronger effect = lower value; AID 2553; B-score at 10 µM;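 active means B-score under library mean minus 3 SD, initial fluorescence not abnormally high, positive integrated signal ratio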;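 further: B-score derived from integrated fluorescence ratio over the kinetic read; more negative B-score means stronger inhibition of depolarization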
TRPC4 block: inhibitors of mouse TRPC4 channel; Q9QUQ5; HEK293 TRPC4beta/mu-opioid, DAMGO-evoked Fluo4 calcium flux; stronger effect = lower value; B-score at 10 µM; 300,000 compounds, 0.39% hits; AID 2247;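 active means B-score over 3 SD under the library average, no early fluorescence shift, positive overall ratio signal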
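Signal: kinetic Fluo4 fluorescence imaging of calcium influx. Material: stable TRPC4beta/mu-opioid receptor HEK293 cells. Probe or stimulus: DAMGO in two steps, submaximal then maximal.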
TRPC6 act: mouse TRPC6 channel activation. Q61143. HEK293-TRPC6 membrane potential dye fluorescence; stronger effect = higher value. AID 2550. B-score at 10 µM. 310,000 compounds, 0.13% hits;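 active means B-score of the integrated fluorescence ratio above library mean plus 3 SD, and starting fluorescence ratio within library mean plus 5 SD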;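 further: higher score means more depolarization so channel activation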
TRPC4 potent: allosteric potentiators of mouse TRPC4 channel. HEK293 TRPC4beta/mu-opioid, DAMGO EC20, Fluo-4 Ca2+ flux; stronger effect = higher value. B-score at 10 µM. 310,000 compounds, 0.42% hits;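 active means B-score of calcium response area above 5 SD of library B-scores, with initial fluorescence ratio within 5 SD of library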
HEK293 MPD ctr: parental HEK293 nonspecific activity of TRPC6 modulators. 2,400 compounds, 51% hits. membrane potential dye fluorescence. AID 488924. shares compounds with TRPC6 inh. membrane potential signal change, % at 10 µM;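 active means membrane potential signal moves up or down beyond 5 SD from buffer-only wells, on both duplicate plates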
HEK293 MPD ctr 2: parental HEK293 nonspecific activity of TRPC6 modulators, second screen; shares compounds with TRPC6 inh; membrane potential dye fluorescence; after compound, maximal acetylcholine stimulation; inhibition, % at 10 µM; 2,400 compounds, 14% hits;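 active means membrane potential signal drops by more than 5 SD from the mean control signal, in both duplicate plates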
TRPC4 ctr mod: mouse TRPC4 off-target activity of TRPC6 modulators | shares compounds with TRPC6 inh | HEK293 TRPC4/mu-opioid, membrane potential fluorescence | percent change from control (negative = decrease, positive = increase), % at 10 µM | 2,400 compounds, 69% hits | AID 488927;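 active means membrane potential signal moved up or down beyond 5 SD of buffer control wells, in both duplicate plates, actives on both sides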
TRPC4/MOR inh 2: second check of whether TRPC6 modulators also affect mouse TRPC4 | shares compounds with TRPC6 inh | HEK293 TRPC4/mu-opioid, membrane potential dye fluorescence; stimulated with maximal-effect DAMGO | inhibition, % at 10 µM | 2,400 compounds, 55% hits | AID 488928;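 active means drop in membrane potential signal beyond 5 SD of the control wells in both duplicate plates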;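 further: TRPC4 counter screen for TRPC6 hits run under conditions tuned for TRPC6 not TRPC4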
TRPC6 block conf: mouse TRPC6 inhibitor confirmation; shares compounds with TRPC6 inh; HEK293-TRPC6, membrane potential dye, ACh-evoked depolarization; inhibition, % at 10 µM; 3,300 compounds, 43% hits;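 active means fluorescence ratio falls more than 5 SD below the full-stimulation control mean, in both duplicate runs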;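 further: integrated fluorescence ratio of peak minus minimum over baseline after agonist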
TRPC6 act conf: mouse TRPC6 activator confirmation; shares compounds with TRPC6 inh; HEK293-TRPC6 membrane potential dye fluorescence, FDSS; activation, % at 10 µM; 2,800 compounds, 11% hits;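 active means ratio signal rise beyond 5 SD above unstimulated control wells' mean, seen in both duplicate runs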
Each line names hits and unclear results; the compound was inactive in the other large screens (follow-up assays come after a bar, where shown). Most compounds without a hit are left out; they make up all but 2.3% or so of the library.

N=c1sccn1CC(=O)Nc1cccc(Oc2ccccc2)c1	TRPC6 inh -5.7 | HEK293 MPD ctr inactive | HEK293 MPD ctr 2 inactive | TRPC4 ctr mod inactive | TRPC4/MOR inh 2 82% | TRPC6 block conf 52% | TRPC6 act conf inactive
C=CCc1c(C)c(C#N)c2nc3ccccc3n2c1NCCN(C)C	TRPC6 inh -5.44 | HEK293 MPD ctr -116.5% | HEK293 MPD ctr 2 inactive | TRPC4 ctr mod -24.0% | TRPC4/MOR inh 2 51.5% | TRPC6 block conf 53.5% | TRPC6 act conf inactive
N#Cc1ccc(C(=O)Nc2nnc(-c3cccs3)o2)cc1	none
O=C(c1cc(Cl)nc2ccccc12)N1CCN(S(=O)(=O)c2cccc(C(F)(F)F)c2)CC1	none
c1ccc(C2c3[nH]c4ccccc4c3CCN2Cc2cccn2-c2ccccn2)nc1 (stereo not drawn)	none
CC(=O)Nc1ccc(NC(=O)CSc2nnc(C)c(=O)n2N)cc1	none
Cc1cc([N+](=O)[O-])c(C)cc1-c1ccc(/C=N/n2cnnc2)o1	TRPC6 inh -5.8 | HEK293 MPD ctr -107.5% | HEK293 MPD ctr 2 inactive | TRPC4 ctr mod -23.0% | TRPC4/MOR inh 2 34.0% | TRPC6 block conf inactive | TRPC6 act conf inactive
CCN1CCN(Cc2cc(=O)oc3cc4c(cc23)CCC4)CC1	TRPC6 inh -5.07 | HEK293 MPD ctr -70.0% | HEK293 MPD ctr 2 inactive | TRPC4 ctr mod -8.0% | TRPC4/MOR inh 2 40.0% | TRPC6 block conf inactive | TRPC6 act conf inactive
Cc1ccc(Cn2c(=N)c(C(=O)NCCN3CCOCC3)cc3c(=O)n4ccccc4nc32)cc1	TRPC6 inh -6.6, TRPC4 potent 19 | HEK293 MPD ctr -70% | HEK293 MPD ctr 2 98% | TRPC4 ctr mod -14% | TRPC4/MOR inh 2 47% | TRPC6 block conf 40% | TRPC6 act conf inactive
Cc1cccc(Nc2c(-c3ccc(O)cc3)nc3ncccn23)c1	TRPC6 inh -5.2 | HEK293 MPD ctr -55% | HEK293 MPD ctr 2 inactive | TRPC4 ctr mod -13% | TRPC4/MOR inh 2 56% | TRPC6 block conf inactive | TRPC6 act conf inactive
CCC1CCCCN1C(=S)NC1CCCCC1 (stereo not drawn)	none
NC1=NC(=Nc2ccc(Br)cc2)c2ccccc21	TRPC6 inh -5 | HEK293 MPD ctr inactive | HEK293 MPD ctr 2 inactive | TRPC4 ctr mod -17% | TRPC4/MOR inh 2 40% | TRPC6 block conf inactive | TRPC6 act conf inactive
CNc1c(NS(=O)(=O)c2ccc(OC)c(Cl)c2)c(=O)oc2ccccc12	none
